STAT1 act = increases IFN-gamma driven STAT1 reporter signal. NIH 3T3 STAT1-luciferase reporter, luminescence; 100% = IFN-gamma alone, no compound. activation (% of control), % at 5.5 µM. hit rate 2.6% among 200,000. AID 932;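 active means activation above the screen-wide mean activation plus 3 SD, cut at about 130% in these data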
NF-kB expr up = compounds increasing NF-kB expression in human neuronal cells | hit rate 1.6% among 190,000 | fold change at 12.5 µM | NF-kB reporter expression; stronger effect = higher value | AID 1239; in the data active means fold change above about 3.3
STAT3 inh = inhibitors of IL-6 induced STAT3 signaling | U3A cells, IL-6 STAT3-luciferase reporter, luminescence; host cell line lacks STAT1 | inhibition, % at 5.5 µM | hit rate 0.89% among 190,000;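 active means inhibition above the mean inhibition across all screened compounds plus 3 SD, cut at about 44% in these data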
STAT3 activator = increases IL-6 driven STAT3 reporter signal. U3A cells, IL-6 STAT3-luciferase reporter, luminescence; 100% = signal with IL-6 EC80 alone. hit rate 0.91% among 190,000. activation (% of control), % at 5.6 µM;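 active means activation above the screen-wide mean of compound activation plus 3 SD, cut at about 130% in these data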
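Material: STAT3-luciferase reporter U3A cells. Controls: IL-6-treated wells, 100% activation. Read-out: % activation versus median of IL-6-stimulated wells. Probe or stimulus: IL-6 stimulus at 33 ng/mL final. Timing: compound 1 h, then IL-6 6 h at 37 °C. Signal: reporter luminescence signal.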
STAT1 blocker = inhibitors of IFN-gamma induced STAT1 signaling. hit rate 0.35% among 200,000. NIH 3T3 STAT1-luciferase reporter, luminescence. inhibition, % at 5.5 µM;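 active means inhibition above a set limit, the mean inhibition across all tested compounds plus 3 SD, cut at about 34% in these data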
APP 5'UTR act = APP 5'UTR luciferase reporter activation; activation, % at 2 µM; SH-SY5Y APP 5'UTR luciferase reporter, luminescence; zero percent = DMSO vehicle wells; AID 1276; hit rate 1% among 190,000;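 active means activation above a set limit, based on mean plus 3 SD of controls, cut at about 140% in these data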
STAT1 activ conf = confirmation of STAT1 signaling activators. shares compounds with STAT1 act. NIH 3T3 STAT1-luciferase reporter, IFN-gamma potentiation, luminescence; 100% = IFN-gamma EC80 alone, no compound. activation (% of control), % at 5.7 µM. hit rate 97% among 1,200;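 active means activation above a set limit carried over from the earlier primary STAT1 screen, cut at about 140% in these data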
NFkB act STAT1ct = NF-kappaB activation in STAT1 activator counter-screen; shares compounds with STAT1 act; HEK293T NF-kB luciferase reporter, TNF-alpha stimulated, luminescence; 100% = TNF-alpha with vehicle only; activation (% of control), % at 5.7 µM; hit rate 43% among 1,200;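 active means activation above the mean of solvent-only control wells plus 3 SD, set per campaign, cut at about 130% in these data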;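 further: TNF-alpha given at a submaximal dose yielding about 80% of full reporter signal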
STAT3 act STAT1c = activates human STAT3, counter-screen to STAT1 activators; activation (% of control), % at 5.7 µM; shares compounds with STAT1 act; hit rate 46% among 1,200; U3A cells STAT3-luciferase reporter, IL-6, luminescence; cells lack STAT1; 100 = IL-6 alone, no compound effect; AID 1316;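 active means activation above the solvent-only control well mean plus 3 SD, set per plate batch, cut at about 110% in these data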;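 further: higher means more STAT3 reporter activation so hits are non-selective activators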
Of the large screens only hits and unclear results are named; the others gave an inactive call (follow-up assays come after a bar, where shown). The list is not random: actives were taken first. Their share in the collection is about 5.1%.

Cc1ccc(OCC(=O)N2CCc3ccccc32)cc1	STAT1 act 155, APP 5'UTR act 156 | STAT1 activ conf 192 | NFkB act STAT1ct 134 | STAT3 act STAT1c inactive
N/C(=N\OC(=O)c1ccc2c(c1)OCO2)c1cccc(Br)c1	STAT1 act 162 | STAT1 activ conf 178 | NFkB act STAT1ct inactive | STAT3 act STAT1c 111
Nn1cnnc1N/N=C/c1cc(Br)cc(Br)c1O	none
CCOC(=O)/C=C/C(=O)N1CCc2ccccc21	none
Cc1ccc(-c2nc3cc(N)ccc3o2)c(C)c1	STAT1 act 154, NF-kB expr up 4.9 | STAT1 activ conf 233 | NFkB act STAT1ct inactive | STAT3 act STAT1c inactive
O=C(N/N=C/c1ccc2c(c1)OCO2)c1cccs1	STAT1 act 174, NF-kB expr up 4.3 | STAT1 activ conf 204 | NFkB act STAT1ct 134 | STAT3 act STAT1c 117
COc1ccc(-c2noc(-c3cccc(Cl)c3)n2)cc1OC	none
c1ccc(-c2nc3ccccc3s2)nc1	STAT1 act 158.3, NF-kB expr up 4.66 | STAT1 activ conf 200.4 | NFkB act STAT1ct inactive | STAT3 act STAT1c inactive
CC(=O)c1c(C)nc(-c2ccc(Cl)cc2)nc1N	STAT1 act 152 | STAT1 activ conf 175 | NFkB act STAT1ct 140 | STAT3 act STAT1c 146
Cc1ccc(NC(=O)Nc2cnc3ccccc3c2)cc1	STAT1 act 181, APP 5'UTR act 198 | STAT1 activ conf 193 | NFkB act STAT1ct inactive | STAT3 act STAT1c 111
Cn1c(SCC(=O)Nc2ccccc2-c2ccccc2)nnc1-c1ccco1	none
CC(=O)c1ccc(NCC2COc3ccccc3O2)c([N+](=O)[O-])c1 (stereo not drawn)	STAT1 act 159.3, APP 5'UTR act 145.1 | STAT1 activ conf 229.2 | NFkB act STAT1ct 139.6 | STAT3 act STAT1c 220.0
C=CCOC(=O)C1=C(C)NC(=O)NC1c1cn(-c2ccccc2)nc1-c1cccs1 (stereo not drawn)	none
O=C(N/N=C/c1ccc(Cl)cc1Cl)c1n[nH]c2c1CCCC2	none
COC(=O)c1ccc(-c2ccc(Cl)cc2)nc1C	STAT1 act 185.5, NF-kB expr up 5.94, APP 5'UTR act 179.0 | STAT1 activ conf 240.8 | NFkB act STAT1ct 135.7 | STAT3 act STAT1c 111.0
Cc1ccc2[nH]c(=O)c(NC(N)=S)nc2c1	none
CCOC(=O)C1CCN(C(=O)Cc2cccs2)CC1	none
COC(=O)c1sc2nc3c(cc2c1N)CCCC3	STAT1 act 165.3, NF-kB expr up 8.23, APP 5'UTR act 164.4 | STAT1 activ conf 227.1 | NFkB act STAT1ct 148.1 | STAT3 act STAT1c inactive
CC(=O)N=c1sc2nc3ccccc3nc2n1N(C(C)=O)C(C)=O	none
O=C(Cc1cccs1)Nc1cccc(-c2nc3cc4ccccc4cc3[nH]2)c1	STAT1 act 197, NF-kB expr up 4.8, APP 5'UTR act 195 | STAT1 activ conf 270 | NFkB act STAT1ct 158 | STAT3 act STAT1c inactive
Cc1sc2nc3c4ccccc4c(NCc4ccco4)nn3c(=O)c2c1C	STAT1 act 157, NF-kB expr up 3.8, APP 5'UTR act 136 | STAT1 activ conf 208 | NFkB act STAT1ct 155 | STAT3 act STAT1c 114
CS(=O)(=O)c1cnc2c(-c3ccsc3)cnn2c1N	STAT1 act 157 | STAT1 activ conf 171 | NFkB act STAT1ct inactive | STAT3 act STAT1c 111
O=C(O)C(Cc1ccccc1)N1C(=O)c2ccccc2C1=O (stereo not drawn)	none
COc1cc(C(=O)Oc2ccccc2/C=N/NC(=O)c2ccc(C)c(Cl)c2)cc(OC)c1OC	none
COc1ccc(CN2CC(C(=O)NCCCOC(C)C)CC2=O)cc1 (stereo not drawn)	none
O=C(Nc1ccccc1)c1ccc(COc2ccccc2)cc1	none
Cc1ccc(C=Nc2ccc(N(C)C)cc2)o1	STAT1 act 164, APP 5'UTR act 153 | STAT1 activ conf 149 | NFkB act STAT1ct inactive | STAT3 act STAT1c 113
O=C(/C=C/c1cn(-c2ccccc2)nc1-c1ccccc1)Nc1ccc(C(=O)O)cc1	STAT1 act 152 | STAT1 activ conf 148 | NFkB act STAT1ct inactive | STAT3 act STAT1c 114
CC1(C)CC(=O)C=C(Nc2ccc(OCC(F)(F)C(F)F)cc2)C1	none
O=C(CSc1nn(-c2ccc(F)cc2)c(=S)s1)NC(=O)NCc1ccco1	none
COC(=O)c1ccc(NC(=S)Nc2ccccn2)cc1	STAT1 act 164.7 (no result: APP 5'UTR act) | STAT1 activ conf 189.6 | NFkB act STAT1ct 134.6 | STAT3 act STAT1c inactive
CC1=NN(C(=O)c2ccc(C)o2)C(O)(c2ccccc2)C1 (stereo not drawn)	STAT1 act 159 | STAT1 activ conf inactive | NFkB act STAT1ct inactive | STAT3 act STAT1c inactive
Cc1cc(C)nc(SCc2csc(-c3ccccc3)n2)n1	STAT1 act 169, NF-kB expr up 4.5, APP 5'UTR act 146 | STAT1 activ conf 187 | NFkB act STAT1ct inactive | STAT3 act STAT1c inactive
CCSc1nnc(NC(=O)C(C)(C)C)s1	none
Cc1ccc(Cl)cc1OCC(=O)NCCOC(=O)Nc1sc(=S)n(C)c1C	none
COCc1cc(CN2CCN(C)CC2)c(O)c2ncccc12	none
O=C(N/N=C\c1ccco1)Nc1cccc(Cl)c1	STAT1 act 153, NF-kB expr up 3.3 | STAT1 activ conf 172 | NFkB act STAT1ct 133 | STAT3 act STAT1c inactive
Cc1cccc(OCCCC(=O)Nc2ccc(N3CCCCC3)cc2)c1C	none
COC(=O)C(C)N1C(=O)S/C(=C/c2cc(C)n(-c3ccccn3)c2C)C1=O (stereo not drawn)	STAT1 act 152, NF-kB expr up 3.6 | STAT1 activ conf 173 | NFkB act STAT1ct 133 | STAT3 act STAT1c 116
COc1ccc2c(C=O)c[nH]c2c1	none
CC(C)(C)c1ccc(/C=C/C(=O)N2CCN(c3ncccn3)CC2)cc1	none
O=C(N/N=C/c1ccc2c(c1)OCO2)c1ccc2c(c1)OCCO2	none
COc1ccc(/C=C/c2nc3ccccc3n2Cc2ccc(OC)c(OC)c2)cc1	STAT1 act 184.1, NF-kB expr up 6.79, APP 5'UTR act 180.6 | STAT1 activ conf 182.7 | NFkB act STAT1ct 135.0 | STAT3 act STAT1c 124.9
O=S1(=O)N=C(Nc2nc3c(s2)CCCC3)c2ccccc21	STAT1 act 152.1, NF-kB expr up 6.15 | STAT1 activ conf 194.0 | NFkB act STAT1ct inactive | STAT3 act STAT1c 125.8
O=C1c2ccccc2NC(c2ccc(O)cc2)N1/N=C/c1ccc(O)cc1 (stereo not drawn)	none

Screening results: PubChem, several laboratories
